ChEMBL document CHEMBL1122671, “Anticonvulsant activity of some 4-aminobenzamides” (J Med Chem, 1984)
Calls of active or inactive are those of the source.

Tests used:
Mus musculus [1] = experiment: Anticonvulsant activity against MES (maximal electroshock) induced seizure in mice at 4 hr; ++ = Activity at 300 mg/kg.; format: functional, organism-based; design: dose 300 mg/kg
Method in brief: (§1)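 Male Carworth Farms number-one mice received the compound ip in 30% polyethylene glycol 400. Doses were 30, 100 and 300 mg/kg, with 600 mg/kg in some cases. Maximal electroshock seizure protection was scored at 30 min and 4 h after dosing. Activity is coded by the lowest effective dose.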

Mus musculus [2] = experiment: Evaluated for toxicity by using rotarod test in mice at 4 hr; + indicates activity at 600 mg/kg.; format: organism-based; design: dose 600 mg/kg; conditions: in vivo
Method in brief: (§2)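 Neurotoxicity in male Carworth Farms number-one mice dosed ip in 30% PEG 400 at 30, 100, 300 and sometimes 600 mg/kg, tested 30 min or 4 h later. Mice placed on a 1-in. knurled rod rotating at 6 rpm; toxicity means failure to stay on the rod for 1 min. Scored by the lowest toxic dose; footnotes record loss of righting reflex or lethality.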

Mus musculus [3] = experiment: Evaluated for toxicity by using rotarod test at in mice 30 min; ++ indicates activity at 300 mg/kg,*-Loss of righting reflex at less than 300 mg/kg; format: organism-based; conditions: in vivo, 0.5 h; method in brief: as §2
Mus musculus [4] = experiment: Anticonvulsant activity against MES (maximal electroshock) induced seizure in mice at 30 min; +++ = Activity at 100 mg/kg.; format: functional, organism-based; design: dose 100 mg/kg; method in brief: as §1
Mus musculus [5] = experiment: Anticonvulsant activity against scMet (subcutaneous metrazole) induced seizure in mice at 30 min; ++ indicates activity at 600 mg/kg.; format: functional, organism-based; design: dose 600 mg/kg
Mus musculus [6] = experiment: Anticonvulsant activity against scMet (subcutaneous metrazole) induced seizure in mice at 4 hr; ++ indicates activity at 600 mg/kg.; format: functional, organism-based; design: dose 600 mg/kg
Mus musculus [7] = experiment: Evaluated for toxicity by using rotarod test in mice at 4 hr; ++ = Activity at 300 mg/kg.; format: organism-based; design: dose 300 mg/kg; conditions: in vivo; method in brief: as §2
Mus musculus [8] = experiment: Anticonvulsant activity against scMet (subcutaneous metrazole) induced seizure in mice at 30 min; - = No activity at 600 mg/kg.; format: functional, organism-based; design: dose 600 mg/kg
Method in brief: (§3)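 Male Carworth Farms number-one mice dosed ip (30% PEG 400) at 30, 100, 300 and in some cases 600 mg/kg. Pentylenetetrazole 85 mg/kg given sc as a 0.5% solution in the posterior midline, at 30 min or 4 h. Protection means no clonic spasm of at least 5 s within 30 min. Scored by the lowest protective dose.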

Mus musculus [9] = experiment: Anticonvulsant activity against scMet (subcutaneous metrazole) induced seizure in mice at 4 hr; ++ = Activity at 300 mg/kg.; format: functional, organism-based; design: dose 300 mg/kg
Mus musculus [10] = experiment: Anticonvulsant activity against MES (maximal electroshock) induced seizure in mice at 4 hr; +++ = Activity at 100 mg/kg.; format: functional, organism-based; design: dose 100 mg/kg; method in brief: as §1
Mus musculus [11] = species on record: Mus musculus; experiment: Evaluation of neurologic deficit by rotarod procedure in mice; format: functional
Method in brief: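 Male Carworth Farms number-one mice were dosed ip (30% PEG 400 vehicle) and placed on a 1-in. knurled plastic rod rotating at 6 rpm. Neurotoxicity meant failure to stay on the rod for 1 min. TD50 was determined graphically.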

Mus musculus [12] = species on record: Mus musculus; experiment: Evaluation of inhibitory activity against scMet induced convulsions in mice; NA = No activity.; format: functional, organism-based
[13] = Protective index (PI) which is defined as the ratio of TD50 to the ED50 (MES).; format: functional
Method in brief: (§4)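 Both values come from ip dosing in 30% PEG 400 to male Carworth Farms number-one mice and were derived by the graphical method.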

Mus musculus [14] = experiment: Evaluated for toxicity by using rotarod test at in mice 30 min; +++ = Activity at 100 mg/kg, *-Loss of righting reflex at less than 300 mg/kg; format: organism-based; conditions: in vivo, 0.5 h; method in brief: as §2
Mus musculus [15] = experiment: Anticonvulsant activity against scMet (subcutaneous metrazole) induced seizure in mice at 4 hr; - = No activity at 600 mg/kg.; format: functional, organism-based; design: dose 600 mg/kg; method in brief: as §3
Mus musculus [16] = experiment: Evaluated for toxicity by using rotarod test at in mice 30 min; - = No activity at 600 mg/kg.; format: organism-based; design: dose 600 mg/kg; conditions: in vivo, 0.5 h; method in brief: as §2
Mus musculus [17] = experiment: Evaluated for toxicity by using rotarod test in mice at 4 hr; - = No activity at 600 mg/kg.; format: organism-based; design: dose 600 mg/kg; conditions: in vivo; method in brief: as §2
Mus musculus [18] = experiment: Anticonvulsant activity against MES (maximal electroshock) induced seizure in mice at 30 min; + = Activity at 600 mg/kg.; format: functional, organism-based; design: dose 600 mg/kg
Method in brief: (§5)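 Male Carworth Farms number-one mice; compounds in 30% polyethylene glycol 400, given ip at 30, 100 and 300 mg/kg, some also at 600 mg/kg. Maximal electroshock challenge at 30 min or 4 h after dosing. Scored by the lowest dose giving protection (++++ 30, +++ 100, ++ 300, + 600 mg/kg; - none at 600).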

Mus musculus [19] = experiment: Anticonvulsant activity against MES (maximal electroshock) induced seizure in mice at 4 hr; - = No activity at 600 mg/kg.; format: functional, organism-based; design: dose 600 mg/kg; method in brief: as §5
Mus musculus [20] = experiment: Evaluated for toxicity by using rotarod test at in mice 30 min; - = no activity observed at 600 mg/Kg; format: organism-based; conditions: in vivo, 0.5 h; method in brief: as §2
Mus musculus [21] = experiment: Anticonvulsant activity against scMet (subcutaneous metrazole) induced seizure in mice at 4 hr; - = no activity observed at 600 mg/Kg; format: functional, organism-based
Mus musculus [22] = experiment: Anticonvulsant activity against MES (maximal electroshock) induced seizure in mice at 30 min; - = no activity observed at 600 mg/Kg; format: functional, organism-based; method in brief: as §1
Mus musculus [23] = experiment: Anticonvulsant activity against MES (maximal electroshock) induced seizure in mice at 4 hr; - = no activity observed at 600 mg/Kg; format: functional, organism-based; method in brief: as §1
Mus musculus [24] = experiment: Anticonvulsant activity against scMet (subcutaneous metrazole) induced seizure in mice at 30 min; - = no activity observed at 600 mg/Kg; format: functional, organism-based
Mus musculus [25] = experiment: Evaluated for toxicity by using rotarod test in mice at 4 hr; - = no activity observed at 600 mg/Kg; format: organism-based; conditions: in vivo; method in brief: as §2
Mus musculus [26] = species on record: Mus musculus; experiment: Evaluation of inhibitory activity aagainst MES induced convulsions in mice.; format: functional
Method in brief: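 Quantitative MES test in male Carworth Farms number-one mice. Compound in 30% polyethylene glycol 400, given ip at graded doses. Median effective dose (ED50) read by the graphical method.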

[27] = Protective index (PI) which is defined as the ratio of TD50 to the ED50 (ScMet).; format: functional; method in brief: as §4
Mus musculus [28] = experiment: Anticonvulsant activity against scMet (subcutaneous metrazole) induced seizure in mice at 4 hr; ++ indicates activity at 300 mg/kg.; format: functional, organism-based; design: dose 300 mg/kg
Mus musculus [29] = experiment: Evaluated for toxicity by using rotarod test in mice at 4 hr; ++ indicates activity at 300 mg/kg.; format: organism-based; design: dose 300 mg/kg; conditions: in vivo; method in brief: as §2
Mus musculus [30] = experiment: Evaluated for toxicity by using rotarod test at in mice 30 min; +++ indicates activity at 100 mg/kg *-Loss of righting reflex at less than 600 mg/kg; format: organism-based; conditions: in vivo, 0.5 h; method in brief: as §2
Mus musculus [31] = species on record: Mus musculus; experiment: Evaluation of inhibitory activity against scMet induced convulsions in mice; format: functional
Mus musculus [32] = experiment: Anticonvulsant activity against MES (maximal electroshock) induced seizure in mice at 4 hr; +++ indicates activity at 100 mg/kg.; format: functional, organism-based; design: dose 100 mg/kg; method in brief: as §1

CCCNC(=O)c1ccc(N)cc1
Activity (Mus musculus [1]): Activity at 100 mg/kg
Toxicity (Mus musculus [2]): activity at 300 mg/kg,*-Loss of righting reflex at less than 300 mg/kg
Toxicity (Mus musculus [3]): activity at 300 mg/kg,*-Loss of righting reflex at less than 300 mg/kg
Activity (Mus musculus [4]): Activity at 100 mg/kg
Activity (Mus musculus [5]): Activity at 100 mg/kg
Activity (Mus musculus [6]): Activity at 100 mg/kg

Nc1ccc(C(=O)NCc2ccccc2)cc1
Toxicity (Mus musculus [7]): Activity at 100 mg/kg, *-Loss of righting reflex at < 300 mg/kg
Activity (Mus musculus [8]): Not toxic
Activity (Mus musculus [9]): Activity at 100 mg/kg
Activity (Mus musculus [10]): Activity at 100 mg/kg
TD50 (Mus musculus [11]): 83.4 mg/kg
ED50 (Mus musculus [12]): inactive
PI [13]: 3.6
Toxicity (Mus musculus [14]): Activity at 100 mg/kg, *-Loss of righting reflex at < 300 mg/kg

CNC(=O)c1ccc(N)cc1
Activity (Mus musculus [15]): Not toxic
Toxicity (Mus musculus [16]): Not toxic
Activity (Mus musculus [8]): Not toxic
Toxicity (Mus musculus [17]): Not toxic
Activity (Mus musculus [18]): Activity at 600 mg/kg
Activity (Mus musculus [19]): Not toxic

Nc1ccc(C(=O)NC(c2ccccc2)c2ccccc2)cc1
Toxicity (Mus musculus [20]): Not toxic
Activity (Mus musculus [21]): Not toxic
Activity (Mus musculus [22]): Not toxic
Activity (Mus musculus [23]): Not toxic
Activity (Mus musculus [24]): Not toxic
Toxicity (Mus musculus [25]): Not toxic

CN(Cc1ccccc1)C(=O)c1ccc(N)cc1
ED50 (Mus musculus [26]): 52.6 mg/kg
PI [27]: 1.2
Activity (Mus musculus [4]): Activity at 100 mg/kg
Activity (Mus musculus [28]): Activity at 100 mg/kg
Toxicity (Mus musculus [29]): activity at 100 mg/kg *-Loss of righting reflex at less than 600 mg/kg
TD50 (Mus musculus [11]): 98.1 mg/kg
PI [13]: 1.9
Toxicity (Mus musculus [30]): activity at 100 mg/kg *-Loss of righting reflex at less than 600 mg/kg
ED50 (Mus musculus [31]): 81.7 mg/kg
Activity (Mus musculus [32]): Activity at 100 mg/kg
